The test system of test [1] is M5076. The test can be described thus: Optimum dose measured in mg/kg. It is filed as functional, organism-based.
Test [2] deals with L1210. Briefly: Antitumor activity (ip) against CDF1 mice bearing Leukemia L1210 cells in 6 mice. The format is functional, organism-based. Conditions: Mus musculus. Summed up:
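Female CDF1 mice (16-22 g) inoculated ip with 1 × 10^6 L1210 cells in 0.5 mL […] on day 0. Compound given day 1 in 0.5 mL water, six mice per dose. Vehicle controls and cisplatin 8 mg/kg positive controls included. Run to 3× control MST, survivors scored as dying then. Read-out %ILS of MST; >25% active, maximum 200%.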

Test [3] relates to Mus musculus. The test can be described thus: Number of surviving CFW mice bearing Sarcoma 180 ascites (S180a) (6 mice treated i.p.). The format is functional, organism-based. Summed up:
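Female CFW mice (18-25 g) implanted ip with 2 × 10^6 S180 ascites cells on day 0. Compound given ip in 0.5 mL water on day 1, adjusted to pH 7, six mice per dose. Vehicle and cisplatin control groups included. Run to twice control MST, survivors counted as dying that day. Read-out %ILS of MST; >50% active, maximum 100%.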

In test [4] the test system is Mus musculus. The test can be described thus: Antitumor activity against CFW mice bearing Sarcoma 180 ascites (S180a) following i.p. administration. It is filed as functional, organism-based. Summed up:
(§1)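 Female CFW mice (18-25 g) were implanted ip with 2 × 10^6 Sarcoma 180 ascites cells on day 0. Compound was given ip in 0.5 mL water on day 1, with six mice per dose. The run lasted twice the control MST, and survivors were counted as dying then. Activity is % ILS of MST; >50% counts as active, and the maximum is 100%.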

The test system of test [5] is M5076. Briefly: Antitumor activity of the best % ILS of platinum-phospono carboxylate complex against subcutaneously implanted M5076 reticulum cell sarcoma. It is filed as functional. Summed up: (§2)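 BDF1 mice of either sex (6-10 weeks) were implanted sc on day 0 with ~25 mg M5076 tumor fragments. Dosing was iv on days 5, 9, 13 and 17, with doses given per injection, in groups of eight. Study ended on day 75. Read-outs were % ILS of MST and T-C, the difference in median days for tumors to reach 1 g. Active means ILS ≥25% or T-C >13 days.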

Test [6] deals with M5076. The test can be described thus: Relative median time for tumors to reach 1 g in drug-treated groups and the control group (T-C in days). The format is functional. Summed up: as §2
The species entered for test [7] is Mus musculus. Briefly: Optimal dose in Sarcoma inoculated CFW mice. It is filed as functional, organism-based. Summed up: as §1
Test [8] deals with L1210. Briefly: Antitumor activity (ip) against CDF1 mice bearing Leukemia L1210 cells. The format is functional, organism-based. Conditions: Mus musculus. Summed up: (§3)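 Female CDF1 mice (16-22 g) received 1 × 10^6 L1210 cells ip in 0.5 mL […] on day 0. Test compound was given in 0.5 mL water on day 1, with six mice per dose. The study ended at 3× the control mean survival time (MST), and survivors were scored as dying that day. ILS is the % increase in MST over controls; >25% counts as active, and the maximum possible is 200%.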

The test system of test [9] is L1210. The test can be described thus: Optimal dose of the compound measured in mg/kg against CDF1 mice bearing L1210 leukemia cells. The format is functional, organism-based. To be noted: Mus musculus. Summed up:
as §3

With CISPLATIN, the DOSE came to 5 in the test with M5076 [1], 8 mg/kg in the test listed under Mus musculus [7] and 8 mg/kg in the test on L1210 [9]. Besides, the results for the Survivors with L1210 [2] and in the test with Mus musculus [3] were 0 and 3, respectively. Further, the figures for the increase in lifespan (ILS) in the test with Mus musculus [4], with M5076 [5] and in the test on L1210 [8] were 81%, 28% and 87%, respectively. The same sequence yielded a T-C with M5076 [6] of 25.

Take CARBOPLATIN: the Survivors in the test on L1210 [2] worked out at 0; in the test with Mus musculus [3], 4. In addition, the increase in life span (ILS) in the test on Mus musculus [4] came out at 95%; in the test with L1210 [8], 90%. In addition, the DOSE in the test filed under Mus musculus [7] was 120 mg/kg; in the test on L1210 [9], 80 mg/kg.

For orientation: ILS means how much longer treated animals lived than controls.

For the origin of these results see ChEMBL document CHEMBL1124920, “cis-diamineplatinum (II) complexes containing phosphono carboxylate ligands as antitumor agents” (J Med Chem, 1990).
